Common to all, as to format: functional, cell-based
In one test the test system is A549. The experiment in a line: Antiproliferative activity against human A549 cells after 72 hrs by MTT assay. The note with it: for pIC50: Homo sapiens, A549, 72 h, read-out: IC50; for IC50: a549. The procedure, abridged: (§1)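 Cells grown in MEM with 10% FBS. About 4×10³ cells per well, pre-incubated 24 h at 37°C in 5% CO₂. Compound added at final concentrations, then 72 h. MTT added at 5 µg/mL final for 4 h at 37°C. Tested three times; IC50 taken as the average of […] determinations.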

Another test has as its system HepG2. Briefly: Antiproliferative activity against human HepG2 cells after 72 hrs by MTT assay. The note with it: for pIC50: Homo sapiens, HepG2, 72 h, read-out: IC50; for IC50: hepg2. The procedure, abridged: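 Cells grown in MEM with 10% FBS. About 4×10³ cells per well, pre-incubated 24 h at 37°C in 5% CO₂. Compound added at final concentrations, then 72 h. MTT added at 5 µg/mL final for 4 h at 37°C. Formazan dissolved in DMSO and read at 492 nm against 630 nm reference. Tested three times; IC50 taken as the average of […] determinations.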

Another test relates to MCF7. The experiment in a line: Antiproliferative activity against human MCF7 cells after 72 hrs by MTT assay. Conditions: for IC50: mcf7; for pIC50: Homo sapiens, MCF7, 72 h, read-out: IC50; call rule not given here. The procedure, abridged:
as §1
A general note: Tetrazolium assays rely on reduction of a dye to a coloured formazan, in cell work by metabolically active cells.

Another test relates to PC-3. Briefly: Antiproliferative activity against human PC3 cells after 72 hrs by MTT assay. The note with it: for IC50: pc-3; for pIC50: Homo sapiens, PC-3, 72 h, read-out: IC50. The procedure, abridged: as §1

pIC50: −log10 of the molar value.

What is called pIC50 is −log10 of the IC50, conventionally taken in molar units. For the compound `O=C(N/N=C/c1ccc(Br)cc1)Nc1ccc(Oc2ccnc3[nH]ccc23)cc1`, the results for the pIC50 in the test on A549 and in the test with HepG2 were 6.19 and 6.00, respectively. For the same compound, the IC50 entry in the test with MCF7 and in the test with PC-3 was “Not Active” in each case.

Turning to `O=C(N/N=C/c1ccc(Cl)c(Cl)c1)Nc1ccc(Oc2ccnc3[nH]ccc23)c(F)c1`, the pIC50 was 5.58 with A549, 5.43 in the test on HepG2, 6.00 in the test with MCF7 and 4.85 with PC-3.

On to `O=C(N/N=C/c1ccccc1)Nc1ccc(Oc2ccnc3[nH]ccc23)cc1`, for which the pIC50 in the test with A549 was 4.76; with HepG2 it was 6.12; in the test with MCF7 it was 5.82; in the test with PC-3, 4.99.

Take `O=C(N/N=C/c1ccc(O)cc1)Nc1ccc(Oc2ccnc3[nH]ccc23)cc1`: the pIC50 in the test with A549 is 5.72; with HepG2, 4.49; in the test with MCF7, 5.24; in the test with PC-3 it was 5.31.

On to `O=C(N/N=C/c1cc(Br)c(O)c(Br)c1)Nc1ccc(Oc2ccnc3[nH]ccc23)c(F)c1`, for which the pIC50 in the test on A549 was 4.79; with HepG2, 5.19. The IC50 result with MCF7 and with PC-3 was “Not Active” each time.

As to `CCN(CC)CCn1cccc1/C=N/NC(=O)Nc1ccc(Oc2ccnc3[nH]ccc23)cc1`, the figures for the pIC50 in the test on A549, with HepG2 and in the test on PC-3 were 5.45, 5.23 and 5.86, respectively.

For the compound `O=C(N/N=C/c1cccn1CCN1CCOCC1)Nc1ccc(Oc2ccnc3[nH]ccc23)cc1`, the pIC50 in the test on A549 was 5.41; with HepG2, 5.00; in the test with PC-3 it was 5.78.

With `O=C(N/N=C/c1cccn1CCN1CCOCC1)Nc1ccc(Oc2ccnc3[nH]ccc23)c(F)c1`, the pIC50 was 5.47 in the test with A549, 4.92 with HepG2 and 5.61 in the test on PC-3.

In the case of `O=C(N/N=C/c1cccc([N+](=O)[O-])c1)Nc1ccc(Oc2ccnc3[nH]ccc23)c(F)c1`, the figures for the pIC50 with A549, in the test on HepG2 and with PC-3 were 5.44, 5.29 and 5.29, respectively. In addition, in the test on MCF7, the IC50 result is reported as “Not Active”.

On to `COc1ccc(/C=N/NC(=O)Nc2ccc(Oc3ccnc4[nH]ccc34)c(F)c2)cc1`, for which the pIC50 in the test with A549 was 5.40; in the test on HepG2, 5.75; with MCF7 it was 5.24; with PC-3, 5.17.

As for `O=C(N/N=C/c1cccn1CCCN1CCCCC1)Nc1ccc(Oc2ccnc3[nH]ccc23)c(F)c1`, the pIC50 in the test with A549 is 5.55; with HepG2 it was 5.55; in the test with MCF7, 5.32; in the test with PC-3, 5.55.

As for `COc1ccc(/C=N/NC(=O)Nc2ccc(Oc3ccnc4[nH]ccc34)c(F)c2)c(OC)c1OC`, the pIC50 in the test on A549 is 5.84; in the test on HepG2, 5.52; in the test with MCF7 it was 6.87; in the test on PC-3, 5.05.

With `CN(C)CCCn1cccc1/C=N/NC(=O)Nc1ccc(Oc2ccnc3[nH]ccc23)cc1`, the pIC50 is 5.58 in the test on A549, 5.38 in the test on HepG2, 5.04 in the test on MCF7 and 5.29 in the test on PC-3.

With `COc1cc(/C=N/NC(=O)Nc2ccc(Oc3ccnc4[nH]ccc34)c(F)c2)cc(OC)c1OC`, the figures for the pIC50 with A549 and in the test on MCF7 were 4.47 and 4.66, respectively. For the same compound, the IC50 entry in the test on HepG2 and in the test on PC-3 was “Not Active” throughout.

As to `COc1ccc(/C=N/NC(=O)Nc2ccc(Oc3ccnc4[nH]ccc34)cc2)c(OC)c1OC`, the figures for the pIC50 in the test on A549, in the test with HepG2 and in the test with PC-3 were 5.48, 5.53 and 4.56, respectively. Further, in the test with MCF7, the IC50 entry is recorded as “Not Active”.

On to `O=C(N/N=C/c1ccc(F)cc1Cl)Nc1ccc(Oc2ccnc3[nH]ccc23)c(F)c1`, for which the pIC50 was 8.00 with A549, 5.95 with HepG2, 5.12 with MCF7 and 8.52 in the test on PC-3.

With `CN1CCN(CCCn2cccc2/C=N/NC(=O)Nc2ccc(Oc3ccnc4[nH]ccc34)cc2)CC1`, the pIC50 in the test on A549 is 5.79; with HepG2 it was 5.56; in the test on MCF7, 5.37; in the test on PC-3 it was 5.43.

For the compound `O=C(N/N=C/c1ccccc1)Nc1ccc(Oc2ccnc3[nH]ccc23)c(F)c1`, the negative-log IC50 (pIC50) with A549 is 5.60; in the test on HepG2, 6.19; in the test on MCF7, 5.62; with PC-3, 5.10.

With `N#Cc1ccc(/C=N/NC(=O)Nc2ccc(Oc3ccnc4[nH]ccc34)c(F)c2)cc1`, the pIC50 in the test with A549 is 5.87; in the test on HepG2, 6.07; in the test with PC-3, 5.04. For the same compound, in the test with MCF7, the IC50 entry is “Not Active”.

Take `O=C(N/N=C/c1cccc(Br)c1)Nc1ccc(Oc2ccnc3[nH]ccc23)c(F)c1`: the pIC50 with A549 was 5.65; in the test with HepG2, 6.18; in the test on MCF7, 7.31; in the test with PC-3, 5.40.

With `O=C(N/N=C/c1ccc(O)cc1O)Nc1ccc(Oc2ccnc3[nH]ccc23)c(F)c1`, the pIC50 with A549 was 5.23; with HepG2, 5.34; with MCF7, 4.32; in the test with PC-3 it was 4.89.

With `O=C(N/N=C/c1cccn1CCCN1CCCCC1)Nc1ccc(Oc2ccnc3[nH]ccc23)cc1`, the pIC50 with A549 is 5.81; with HepG2, 5.43; in the test on MCF7 it was 5.33; in the test on PC-3 it was 5.45.

Turning to `O=C(N/N=C/c1ccc(O)cc1Br)Nc1ccc(Oc2ccnc3[nH]ccc23)cc1`, the pIC50 in the test with A549 is 5.29. Further, the IC50 result with MCF7 and in the test with PC-3 was “Not Active” in each case.

As for `O=C(N/N=C/c1cccn1CCCN1CCCC1)Nc1ccc(Oc2ccnc3[nH]ccc23)c(F)c1`, the pIC50 in the test on A549 is 5.70; in the test on HepG2, 5.46; in the test with MCF7 it was 5.34; in the test on PC-3 it was 5.45.

With `O=C(N/N=C/c1cccc(Cl)c1Cl)Nc1ccc(Oc2ccnc3[nH]ccc23)c(F)c1`, the IC50 entry with A549, with HepG2, with MCF7 and with PC-3 was “Not Active” each time.

Take `O=C(N/N=C/c1ccc(O)cc1)Nc1ccc(Oc2ccnc3[nH]ccc23)c(F)c1`: the pIC50 is 5.42 in the test on A549, 5.71 in the test on HepG2 and 5.56 in the test on PC-3. For the same compound, the IC50 result with MCF7 is “Not Active”.

For the compound `CN1CCN(CCCn2cccc2/C=N/NC(=O)Nc2ccc(Oc3ccnc4[nH]ccc34)c(F)c2)CC1`, the pIC50 with A549 is 5.66; with HepG2 it was 5.56; in the test with MCF7 it was 5.43; with PC-3, 5.66.

For `O=C(N/N=C/c1ccc([N+](=O)[O-])cc1)Nc1ccc(Oc2ccnc3[nH]ccc23)c(F)c1`, the pIC50 in the test with A549 is 7.70; with HepG2, 5.52; in the test on MCF7, 5.40; in the test with PC-3, 6.82.

Regarding `O=C(N/N=C/c1cccc(Cl)c1Cl)Nc1ccc(Oc2ccnc3[nH]ccc23)cc1`, the IC50 entry in the test with A549, in the test with HepG2, in the test on MCF7 and in the test with PC-3 was “Not Active” each time.

Regarding `CN(C)CCn1cccc1/C=N/NC(=O)Nc1ccc(Oc2ccnc3[nH]ccc23)cc1`, the IC50 entry with A549 and in the test with HepG2 was “Not Active” throughout. For the same compound, the pIC50 with PC-3 is 5.41.

Take `CN(C)CCn1cccc1/C=N/NC(=O)Nc1ccc(Oc2ccnc3[nH]ccc23)c(F)c1`: the IC50 result with A549 is given as “Not Active”. The pIC50 in the test with HepG2 was 5.05; in the test with PC-3, 5.80.

(Values after ChEMBL document CHEMBL4251648, “Synthesis and bioevaluation and doking study of 1H-pyrrolo[2,3-b]pyridine derivatives bearing aromatic hydrazone moiety as c-Met inhibitors” (Eur J Med Chem, 2018).)
